Test results published in the array DNA melting data of Ke et al. (doi:10.1101/2024.01.08.574731).

Legend:
[1] = folding enthalpy; higher = less favourable; fluorescence melt of hairpins on a sequencing array, two-state fit; details: sodium 0.088 M
Summary of the method: (§1)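 In 50 mM Na-HEPES pH 8.0 containing 25 mM NaCl, hairpins from the library on a sequenced MiSeq flow cell were imaged for Cy3 fluorescence at 2.5 °C steps up to 60 °C, with Cy3 and quencher oligos annealed. After normalisation to pre-quench Cy3 and to control constructs, two-state fits with bootstrapping gave melting temperature and folding enthalpy. Four replicates were combined by inverse-variance weighting, and fitted temperatures were shifted up by 9.35 °C to match UV melts.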

[2] = melting temperature; fluorescence melt of hairpins on a sequencing array, two-state fit, raised by 9.35 °C to match UV melts; details: sodium 0.088 M
Summary of the method: as §1

Sequence | folding enthalpy [1] [kJ/mol] | Tm [2] [°C]
GGATCCGGAAACAGATCC (((((.(....).))))) | -139 | 41.6
CGGAGTCGGAAACGACCG (((..(((....)))))) | -66.4 | 41.3
GTTGACGAAAGTCAGAAC ((((((....)))..))) | -43.7 | 36.5
GCGGGAGGAAACTCTCGC (((.(((....))).))) | -156 | 57.5
GCCCTTCGAAAGAAGGC (((.(((....)))))) | -89.7 | 52.9
GTTCATGGAAACATGAGC (.(((((....))))).) | -97.7 | 43.9
GATACAGCGAAAGCTATC (((..(((....)))))) | -43.4 | 26.2
GCAATGACGAAAGTCTGC (((..(((....)))))) | -81.4 | 42
GCAAACCCGAAAGGGTGC (((..(((....)))))) | -73.1 | 51.7
GCCAAAGCGAAAGCTGGC (((..(((....)))))) | -109 | 59.7
GTCATCGAAAGATAGAC ((((((....))).))) | -103 | 39.7
GGTTACGAAAGTACAACC ((((((....)))..))) | -79.8 | 36.1
GTCTCTGGAAACGGAGAC (((((.(....).))))) | -145 | 50.8
GAGCACGGAAACGTGTTC ((.((((....)))).)) | -109 | 51.6
GGATCAGGAAACTGACCC ((.((((....)))).)) | -116 | 41.4
GCTCGACGAAAGTCAAGC (((.(((....))).))) | -116 | 51.8
GCATCCGGAAACAGATGC (((((.(....).))))) | -154 | 45
GATGGCGGAAACGTCGTC ((.(.((....)).).)) | -124 | 45.4
GACTACGAAAGTATCGTC ((((((....)))..))) | -85.2 | 31.1
GCTCCAGCGAAAGCTAGC (((..(((....)))))) | -36.4 | 34
GCCACTTCGAAAGAAGGC (((..(((....)))))) | -54.2 | 35.5
GATCGAGGTTTCGATC ((((((....)))))) | -187 | 53.2
GGAGACGCGAAAGCGTCC (((..(((....)))))) | -29.7 | 45.3

Sequence | folding enthalpy [1] [kJ/mol] | Tm [2] [°C]
GGTTTAGGAAACTAGACC (((.(((....))).))) | -127 | 37.5
GATCAAATAGTTGATC ((((((....)))))) | -124 | 37.9
GTTATCGAAAGATAAAAC ((((((....)))..))) | -38.9 | 26.5
GGCGGCGAAAGCCCGGCC ((((((....)))..))) | -74.2 | 61.5
GCTCTGCGAAAGCTGCGC ((.(.((....)).).)) | -76.9 | 44.2
AGCAGGAAACTGCT (((((....))))) | -95.2 | 52.7
GCAAGCGAAAGCTTATGC ((((((....)))..))) | -61.6 | 39.8
GTCTCACGAAAGTGGAC (((.(((....)))))) | -86.6 | 47.2
GCCCAGGGAAACCTGAGC ((.((((....)))).)) | -80.2 | 45.5
GGAGTTGAAAAACTCC ((((((....)))))) | -152 | 55.7
GTACGCGAAAGCGGTAC ((((((....))).))) | -69.5 | 56.5
GGTTGGGGAAACCCAATC (.(((((....))))).) | -110 | 48.7
CGCGTACGGAAACGTGCG (((..(((....)))))) | -99.2 | 50
GGCCTGGGAAACCAGGTC (.(((((....))))).) | -138 | 58.5
GATCTACTGCTAGATC ((((((....)))))) | -109 | 40.1
GCTCTCGAAAGAGCGAGC ((((((....)))..))) | -63.3 | 49.3
GTCAGCGAAAGCTTTGAC ((((((....)))..))) | -64.1 | 35
GCGGATGGAAACGTCCGC (((((.(....).))))) | -192 | 62.6
TGTCCGAAAGGACA (((((....))))) | -56.9 | 68.8
CGATTACGGAAACGTTCG (((..(((....)))))) | -90 | 38.5
GATTGCGAAAGCAATATC ((((((....)))..))) | -54.8 | 50.1
GGAGGACGAAAGTCTCC (((.(((....)))))) | -94.7 | 50.5
GGGTCTGGAAACAGACCC (((((((....))))))) | -151 | 68.8
